Broadly, the MIC is the least concentration at which growth counts as inhibited. In general, MIC50 refers to an inhibitory concentration at the 50% level, which refers to growth in some studies and to a panel of isolates in others. Higher therefore signals weaker potency.

Type in all cases: functional
The subject of test [1] is Candida albicans. Kind of test: Antifungal activity against azole-susceptible Candida albicans ATCC MYA-2310 after 48 hrs in presence of (2R,3S,4R,5R,6R)-5-amino-2-(aminomethyl)-6-((1R,2S,3S,4R,6S)-4,6-diamino-3-((2S,3R,4S,5S,6S)-4-amino-6-(dodecylthiomethyl)-3,5-dihydroxytetrahydro-2H-pyran-2-yloxy)-2-hydroxycyclohexyloxy)tetrahydro-2H-pyran-3,4-diol by checkerboard microdilution assay. To be noted: ATCC MYA-2310, 48 h. Put shortly: (§1)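 Checkerboard combinations of the aminoglycoside amphiphile with posaconazole against yeast strains, run in duplicate. Each agent's MIC is taken alone and in combination. The fractional inhibitory concentration index (FICI) is calculated to classify the interaction.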
(Broth dilution looks for growth in wells or tubes with falling amounts of substance.)

In test [2] the test system is Candida albicans. Kind of test: Antifungal activity against azole-susceptible Candida albicans ATCC MYA-2876 assessed as fractional inhibition after 48 hrs in presence of (2R,3S,4R,5R,6R)-5-amino-2-(aminomethyl)-6-((1R,2S,3S,4R,6S)-4,6-diamino-3-((2S,3R,4S,5S,6S)-4-amino-6-(dodecylthiomethyl)-3,5-dihydroxytetrahydro-2H-pyran-2-yloxy)-2-hydroxycyclohexyloxy)tetrahydro-2H-pyran-3,4-diol by checkerboard microdilution assay. To be noted: ATCC MYA-2876, 48 h. Put shortly:
as §1

Test [3] concerns Candida albicans. Nature of the test: Antifungal activity against azole-resistant Candida albicans ATCC 64124 after 48 hrs in presence of (2R,3S,4R,5R,6R)-5-amino-2-(aminomethyl)-6-((1R,2S,3S,4R,6S)-4,6-diamino-3-((2S,3R,4S,5S,6S)-4-amino-6-(dodecylthiomethyl)-3,5-dihydroxytetrahydro-2H-pyran-2-yloxy)-2-hydroxycyclohexyloxy)tetrahydro-2H-pyran-3,4-diol by checkerboard microdilution assay. To be noted: ATCC 64124, 48 h. Summed up: as §1

Test [4] concerns Candida albicans. Nature of the test: Antifungal activity against azole-resistant Candida albicans ATCC 90819 after 48 hrs in presence of (2R,3S,4R,5R,6R)-5-amino-2-(aminomethyl)-6-((1R,2S,3S,4R,6S)-4,6-diamino-3-((2S,3R,4S,5S,6S)-4-amino-6-(dodecylthiomethyl)-3,5-dihydroxytetrahydro-2H-pyran-2-yloxy)-2-hydroxycyclohexyloxy)tetrahydro-2H-pyran-3,4-diol by checkerboard microdilution assay. To be noted: ATCC 90819, 48 h. Summed up:
as §1

Test [5] deals with Candida albicans. Kind of test: Antifungal activity against azole-resistant Candida albicans MYA-1237 after 48 hrs by microbroth dilution method. To be noted: MYA-1237, 48 h. Summed up:
(§2)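 Yeast MIC by broth microdilution, run in duplicate. The aminoglycoside compounds are read as MIC-0 (complete inhibition). Azoles are read as MIC-2 (50% inhibition).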

Test [6] has as its system Candida albicans. Kind of test: Antifungal activity against azole-susceptible Candida albicans ATCC MYA-2876 after 48 hrs in presence of (2R,3S,4R,5R,6R)-5-amino-2-(aminomethyl)-6-((1R,2S,3S,4R,6S)-4,6-diamino-3-((2S,3R,4S,5S,6S)-4-amino-6-(dodecylthiomethyl)-3,5-dihydroxytetrahydro-2H-pyran-2-yloxy)-2-hydroxycyclohexyloxy)tetrahydro-2H-pyran-3,4-diol by checkerboard microdilution assay. To be noted: ATCC MYA-2876, 48 h. Put shortly: as §1

In test [7] the test system is Candida albicans. Nature of the test: Antifungal activity against azole-resistant Candida albicans ATCC 90819 after 48 hrs by microbroth dilution method. To be noted: ATCC 90819, 48 h. Summed up:
as §2

For test [8], the system named is Candida albicans. Nature of the test: Antifungal activity against azole-resistant Candida albicans MYA-1237 after 48 hrs in presence of (2R,3S,4R,5R,6R)-5-amino-2-(aminomethyl)-6-((1R,2S,3S,4R,6S)-4,6-diamino-3-((2S,3R,4S,5S,6S)-4-amino-6-(dodecylthiomethyl)-3,5-dihydroxytetrahydro-2H-pyran-2-yloxy)-2-hydroxycyclohexyloxy)tetrahydro-2H-pyran-3,4-diol by checkerboard microdilution assay. To be noted: MYA-1237, 48 h. Summed up: as §1

The test system of test [9] is Candida albicans. Nature of the test: Antifungal activity against azole-susceptible Candida albicans ATCC MYA-2310 assessed as fractional inhibition after 48 hrs in presence of (2R,3S,4R,5R,6R)-5-amino-2-(aminomethyl)-6-((1R,2S,3S,4R,6S)-4,6-diamino-3-((2S,3R,4S,5S,6S)-4-amino-6-(dodecylthiomethyl)-3,5-dihydroxytetrahydro-2H-pyran-2-yloxy)-2-hydroxycyclohexyloxy)tetrahydro-2H-pyran-3,4-diol by checkerboard microdilution assay. To be noted: ATCC MYA-2310, 48 h. Summed up: as §1

For test [10], the system named is Candida albicans. Nature of the test: Antifungal activity against azole-resistant Candida albicans ATCC 90819 assessed as fractional inhibition after 48 hrs in presence of (2R,3S,4R,5R,6R)-5-amino-2-(aminomethyl)-6-((1R,2S,3S,4R,6S)-4,6-diamino-3-((2S,3R,4S,5S,6S)-4-amino-6-(dodecylthiomethyl)-3,5-dihydroxytetrahydro-2H-pyran-2-yloxy)-2-hydroxycyclohexyloxy)tetrahydro-2H-pyran-3,4-diol by checkerboard microdilution assay. To be noted: ATCC 90819, 48 h. Summed up: as §1

In a further test the test system is Aspergillus nidulans. Nature of the test: Antifungal activity against Aspergillus nidulans ATCC 38163 after 48 hrs by microbroth dilution method. To be noted: ATCC 38163, 48 h. Put shortly:
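Filamentous fungus MIC by broth microdilution, run in duplicate. All compounds are read as MIC-0 (complete inhibition).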

For test [11], the system named is Candida albicans. Nature of the test: Antifungal activity against azole-resistant Candida albicans ATCC 64124 after 48 hrs by microbroth dilution method. To be noted: ATCC 64124, 48 h. Summed up:
as §2

The test system of test [12] is Candida albicans. Kind of test: Antifungal activity against azole-resistant Candida albicans MYA-1003 assessed as fractional inhibition after 48 hrs in presence of (2R,3S,4R,5R,6R)-5-amino-2-(aminomethyl)-6-((1R,2S,3S,4R,6S)-4,6-diamino-3-((2S,3R,4S,5S,6S)-4-amino-6-(dodecylthiomethyl)-3,5-dihydroxytetrahydro-2H-pyran-2-yloxy)-2-hydroxycyclohexyloxy)tetrahydro-2H-pyran-3,4-diol by checkerboard microdilution assay. To be noted: MYA-1003, 48 h. Put shortly: as §1

Test [13] deals with Candida albicans. Nature of the test: Antifungal activity against azole-resistant Candida albicans ATCC 10231 after 48 hrs in presence of (2R,3S,4R,5R,6R)-5-amino-2-(aminomethyl)-6-((1R,2S,3S,4R,6S)-4,6-diamino-3-((2S,3R,4S,5S,6S)-4-amino-6-(dodecylthiomethyl)-3,5-dihydroxytetrahydro-2H-pyran-2-yloxy)-2-hydroxycyclohexyloxy)tetrahydro-2H-pyran-3,4-diol by checkerboard microdilution assay. To be noted: ATCC 10231, 48 h. Put shortly: as §1

In test [14] the test system is Candida albicans. Kind of test: Antifungal activity against azole-resistant Candida albicans ATCC 64124 assessed as fractional inhibition after 48 hrs in presence of (2R,3S,4R,5R,6R)-5-amino-2-(aminomethyl)-6-((1R,2S,3S,4R,6S)-4,6-diamino-3-((2S,3R,4S,5S,6S)-4-amino-6-(dodecylthiomethyl)-3,5-dihydroxytetrahydro-2H-pyran-2-yloxy)-2-hydroxycyclohexyloxy)tetrahydro-2H-pyran-3,4-diol by checkerboard microdilution assay. To be noted: ATCC 64124, 48 h. Put shortly: as §1

Test [15] relates to Candida albicans. Nature of the test: Antifungal activity against azole-resistant Candida albicans MYA-1237 assessed as fractional inhibition after 48 hrs in presence of (2R,3S,4R,5R,6R)-5-amino-2-(aminomethyl)-6-((1R,2S,3S,4R,6S)-4,6-diamino-3-((2S,3R,4S,5S,6S)-4-amino-6-(dodecylthiomethyl)-3,5-dihydroxytetrahydro-2H-pyran-2-yloxy)-2-hydroxycyclohexyloxy)tetrahydro-2H-pyran-3,4-diol by checkerboard microdilution assay. To be noted: MYA-1237, 48 h. Put shortly:
as §1

For test [16], the system named is Candida albicans. Nature of the test: Antifungal activity against azole-susceptible Candida albicans ATCC MYA-2876 after 48 hrs by microbroth dilution method. To be noted: ATCC MYA-2876, 48 h. Put shortly: as §2
Test [17] concerns Candida albicans. Nature of the test: Antifungal activity against azole-resistant Candida albicans MYA-1003 after 48 hrs in presence of (2R,3S,4R,5R,6R)-5-amino-2-(aminomethyl)-6-((1R,2S,3S,4R,6S)-4,6-diamino-3-((2S,3R,4S,5S,6S)-4-amino-6-(dodecylthiomethyl)-3,5-dihydroxytetrahydro-2H-pyran-2-yloxy)-2-hydroxycyclohexyloxy)tetrahydro-2H-pyran-3,4-diol by checkerboard microdilution assay. To be noted: MYA-1003, 48 h. Summed up: as §1

The subject of test [18] is Candida albicans. Nature of the test: Antifungal activity against azole-resistant Candida albicans ATCC 10231 after 48 hrs by microbroth dilution method. To be noted: ATCC 10231, 48 h. Summed up: as §2
The subject of test [19] is Candida albicans. Kind of test: Antifungal activity against azole-resistant Candida albicans MYA-1003 after 48 hrs by microbroth dilution method. To be noted: MYA-1003, 48 h. Put shortly: as §2
In test [20] the test system is Candida albicans. Kind of test: Antifungal activity against azole-resistant Candida albicans ATCC 10231 assessed as fractional inhibition after 48 hrs in presence of (2R,3S,4R,5R,6R)-5-amino-2-(aminomethyl)-6-((1R,2S,3S,4R,6S)-4,6-diamino-3-((2S,3R,4S,5S,6S)-4-amino-6-(dodecylthiomethyl)-3,5-dihydroxytetrahydro-2H-pyran-2-yloxy)-2-hydroxycyclohexyloxy)tetrahydro-2H-pyran-3,4-diol by checkerboard microdilution assay. To be noted: ATCC 10231, 48 h. Summed up:
as §1

Values after ≈ are worked out from the molar mass of the structure shown.

Turning to `CC[C@@H]([C@H](C)O)n1ncn(-c2ccc(N3CCN(c4ccc(OC[C@@H]5CO[C@@](Cn6cncn6)(c6ccc(F)cc6F)C5)cc4)CC3)cc2)c1=O` [POSACONAZOLE], the minimum inhibitory concentration (MIC) was 0.39 µg/mL in the test on Candida albicans [1]; 1.56 µg/mL in the test with Candida albicans [2]; 0.78 µg/mL with Candida albicans [3]; 0.78 µg/mL with Candida albicans [4]; 0.78 µg/mL with Candida albicans [6]; 0.78 µg/mL with Candida albicans [8]. Besides, the minimum inhibitory concentration (MIC) in the test on Candida albicans [9] was 1.56 µg/mL; in the test with Candida albicans [10], 0.78 µg/mL; in the test on Aspergillus nidulans, no more than 1.95 µg/mL; in the test with Candida albicans [12] it was 1.56 µg/mL; in the test with Candida albicans [13] it was 0.06 µg/mL; in the test with Candida albicans [14], 1.56 µg/mL. The MIC with Candida albicans [15] is 0.78 µg/mL; with Candida albicans [17] it was 0.78 µg/mL; in the test with Candida albicans [20], 0.06 µg/mL. For the same molecule, the MIC50 is 15.6 µg/mL (≈ 22.3 µM) in the test on Candida albicans [5]; 31.2 µg/mL (≈ 44.5 µM) with Candida albicans [7]; greater than 62.5 µg/mL with Candida albicans [11]; 7.8 µg/mL (≈ 11.1 µM) with Candida albicans [16]; 0.5 µg/mL (≈ 0.713 µM) against Candida albicans [18]; 15.6 µg/mL (≈ 22.3 µM) against Candida albicans [19].

The values above are taken from ChEMBL document CHEMBL3739331, “Synthesis and Bioactivities of Kanamycin B-Derived Cationic Amphiphiles” (J Med Chem, 2015).
